Results as given in ChEMBL document CHEMBL3112585, “Inhibition of reverse transcriptase and Taq DNA polymerase by compounds possessing the coumarin framework” (Bioorg Med Chem Lett, 2014).
Activity calls are given as the source filed them. No cut-off for these calls is given here.

Experiments:
[1] = target: DNA polymerase I, thermostable (Thermus aquaticus) (UniProt P19821); assay: (§1) Inhibition of Thermus aquaticus taq DNA polymerase by PCR analysis
Procedure, shortened: (§2)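 PCR with 2.5 U Taq polymerase in 40 mM Tris-acetate pH 8.3, 15 mM MgCl2, […], 2.5 mM each dNTP; compounds in DMSO at varying concentrations. 35 cycles: 95 °C 1 min, anneal 56 °C, extend 72 °C 90 s. Ethidium bromide-stained gel band intensities scanned; IC50 = concentration inhibiting activity 50%.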

[2] = Inhibition of MMLV reverse transcriptase using desoxynucleotide triphosphate as substrate after 10 mins by RT-PCR analysis; parameters: species or system Moloney murine leukemia virus
Procedure, shortened: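 Reverse transcription mix: 1 µg RNA in commercial buffer, 2.0 U MMLV-RT, 20 µM random primers, 1.0 mM each dNTP; compounds (DMSO) added at varying concentrations during RT step. Heated 70 °C 10 min, then incubated 1 h at […]. Products on ethidium bromide-stained agarose gel, band intensities quantified by scanning; IC50 = concentration giving 50% inhibition.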

[3] = target: DNA polymerase I, thermostable (Thermus aquaticus, UniProt P19821); assay: as §1; procedure, shortened: as §2
Chain of DNA polymerase I, thermostable (P19821 whole entry): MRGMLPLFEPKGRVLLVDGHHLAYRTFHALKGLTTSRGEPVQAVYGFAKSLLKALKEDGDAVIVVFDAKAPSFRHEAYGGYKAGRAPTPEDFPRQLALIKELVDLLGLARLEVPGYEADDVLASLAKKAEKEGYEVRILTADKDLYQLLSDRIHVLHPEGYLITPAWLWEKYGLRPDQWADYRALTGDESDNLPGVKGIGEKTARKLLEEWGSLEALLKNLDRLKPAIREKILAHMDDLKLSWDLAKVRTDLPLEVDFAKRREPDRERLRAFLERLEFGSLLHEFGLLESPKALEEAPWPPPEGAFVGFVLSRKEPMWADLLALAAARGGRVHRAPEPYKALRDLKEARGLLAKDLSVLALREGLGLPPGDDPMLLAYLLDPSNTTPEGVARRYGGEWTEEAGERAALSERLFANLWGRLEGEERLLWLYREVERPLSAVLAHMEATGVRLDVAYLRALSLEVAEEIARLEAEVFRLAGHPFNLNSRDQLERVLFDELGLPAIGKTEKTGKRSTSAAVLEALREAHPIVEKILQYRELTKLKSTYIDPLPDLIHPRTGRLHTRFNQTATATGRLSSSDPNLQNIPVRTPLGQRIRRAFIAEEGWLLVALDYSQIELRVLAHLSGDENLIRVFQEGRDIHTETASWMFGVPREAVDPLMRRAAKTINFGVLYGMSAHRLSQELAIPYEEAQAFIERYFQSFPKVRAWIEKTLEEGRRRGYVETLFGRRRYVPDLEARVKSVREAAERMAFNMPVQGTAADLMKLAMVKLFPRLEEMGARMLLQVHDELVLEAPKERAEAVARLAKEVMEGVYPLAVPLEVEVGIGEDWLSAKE

Chain of DNA polymerase I, thermostable (Thermus aquaticus) (P19821 whole entry): as above

SMILES | inhibition [1] | IC50 [2] [µM] | IC50 [3] [µM]
CC(C)(O)C(=O)COc1c2c(cc3oc(=O)ccc13)OCO2 | inactive | – | –
O=c1ccc2ccccc2o1 [COUMARIN] | inactive | 38.6 | –
C=CCc1c(O)c2ccccc2oc1=O | inactive | 51 | –
C/C(C=O)=C\COc1c2c(cc3oc(=O)ccc13)OCO2 | inactive | – | –
CC(C)(O)C(Br)COc1c2c(cc3oc(=O)ccc13)OCO2 (stereo unspecified) | – | – | 57.9
CC(C)=CCOc1c2c(cc3oc(=O)ccc13)OCO2 | inactive | – | –
CC(C)(O)C(O)COc1c2c(cc3oc(=O)ccc13)OCO2 (stereo unspecified) | inactive | – | –
COc1cc2c(c3oc(=O)ccc13)OCO2 | inactive | – | –
C/C(=C\COc1c2c(cc3oc(=O)ccc13)OCO2)CO | – | – | 48.1
